EC50 and Activity data for 18 molecules are collected here from ChEMBL document CHEMBL1141532, “Design and synthesis of tetrazole-based growth hormone secretagogue: the SAR studies of the O-benzyl serine side chain” (Bioorg Med Chem Lett, 2008).

In assay [1] the target is Growth hormone secretagogue receptor type 1 (Homo sapiens, UniProt Q92847). Briefly: […] human growth hormone secretagogue receptor assessed as measuring intracellular calcium level by FLIPR assay. It counts as functional, cell-based. Background: A change in cytosolic calcium serves as a functional read-out for many receptors and channels.
Chain of Growth hormone secretagogue receptor type 1 (Q92847 whole entry): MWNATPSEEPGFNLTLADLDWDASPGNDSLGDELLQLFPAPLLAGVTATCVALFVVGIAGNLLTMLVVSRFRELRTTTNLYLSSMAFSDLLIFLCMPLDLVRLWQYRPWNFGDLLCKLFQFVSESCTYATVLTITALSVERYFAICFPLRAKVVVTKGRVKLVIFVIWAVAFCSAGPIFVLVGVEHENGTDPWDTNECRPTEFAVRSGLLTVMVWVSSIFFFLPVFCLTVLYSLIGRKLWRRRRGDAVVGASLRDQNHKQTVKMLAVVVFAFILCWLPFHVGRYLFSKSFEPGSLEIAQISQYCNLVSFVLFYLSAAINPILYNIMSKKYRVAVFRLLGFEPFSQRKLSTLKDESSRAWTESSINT
A further assay deals with Rattus norvegicus. Briefly: Increase of growth hormone release in rat plasma at 1.74 umol/kg, iv after 15 mins by radioimmunoassay relative to control. It counts as functional. An outline of the steps:
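Acute model in anesthetized rats. Dosed intravenously at 1.74 μmol/kg. Blood was drawn 15 min later and plasma was isolated. Rat GH was measured by radioimmunoassay. Results are given as percent increase in GH release over vehicle-treated control animals.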

Structures are written as SMILES.

With `CC(C)(N)C(=O)N[C@H](COCc1ccc(F)cc1F)c1nnnn1CCOC(=O)NCCCCO`, in assay [1], the EC50 (usually the concentration needed to bring the measured effect to its halfway point) worked out at 0.42 nM. For the same molecule, the Activity in the assay with Rattus norvegicus is 1081%. Regarding `CC(C)(N)C(=O)N[C@H](COCc1ccc(OC(F)(F)F)cc1)c1nnnn1CCOC(=O)NCCCCO`, in assay [1], the EC50 was 33.2 nM. For `Cc1ccccc1COC[C@@H](NC(=O)C(C)(C)N)c1nnnn1CCOC(=O)NCCCCO`, in assay [1], the EC50 amounted to 0.51 nM. This molecule displayed an Activity in the assay on Rattus norvegicus of 1441%. Regarding `CC(C)(N)C(=O)N[C@H](COCc1cc(Cl)cc(Cl)c1)c1nnnn1CCOC(=O)NCCCCO`, the EC50 in assay [1] was 6.75 nM. As for `CC(C)(N)C(=O)N[C@H](COCc1ccccc1-c1ccccc1)c1nnnn1CCOC(=O)NCCCCO`, in assay [1], the EC50 was found to be 0.34 nM. The Activity in the assay on Rattus norvegicus was found to be 836%.

Consider `CC(C)(N)C(=O)N[C@H](COCC1CCCCC1)c1nnnn1CCOC(=O)NCCCCO`, for which, in assay [1], the EC50 is 1.66 nM. The same molecule registered an Activity in the assay on Rattus norvegicus of 1654%.

Take `CC(C)(N)C(=O)N[C@H](COCc1cccc(Cl)c1)c1nnnn1CCOC(=O)NCCCCO`: the EC50 in assay [1] was found to be 1.6 nM. Still for that read-out and setting: then `CC(C)(N)C(=O)N[C@H](COCc1ccccc1-c1cccnc1)c1nnnn1CCOC(=O)NCCCCO`, with 1.18 nM. Same read-out and setting: then `COc1ccccc1COC[C@@H](NC(=O)C(C)(C)N)c1nnnn1CCOC(=O)NCCCCO`, with 1.11 nM. For the molecule `Cc1noc(C)c1-c1ccccc1COC[C@@H](NC(=O)C(C)(C)N)c1nnnn1CCOC(=O)NCCCCO`, in assay [1], the EC50 came to 1.04 nM. This molecule also showed an Activity in the assay on Rattus norvegicus of 5237%. On to `CC(C)(N)C(=O)N[C@H](COCc1ccccc1C(F)(F)F)c1nnnn1CCOC(=O)NCCCCO`, for which the EC50 in assay [1] stood at 0.72 nM. For the molecule `CC(C)(N)C(=O)N[C@H](COCc1cc(C(F)(F)F)cc(C(F)(F)F)c1)c1nnnn1CCOC(=O)NCCCCO`, in assay [1], the EC50 was 34 nM.

With `CC(C)(N)C(=O)N[C@H](COCc1cccc(Cl)c1Cl)c1nnnn1CCOC(=O)NCCCCO`, the EC50 in assay [1] came to 0.61 nM. For the molecule `CC(C)(N)C(=O)N[C@H](COCc1cccc(OC(F)(F)F)c1)c1nnnn1CCOC(=O)NCCCCO`, the concentration for a half-maximal effect (EC50) in assay [1] was 3.1 nM.

On to `CC(C)(N)C(=O)N[C@H](COCc1ccccc1Cl)c1nnnn1CCOC(=O)NCCCCO`, for which the EC50 in assay [1] amounted to 0.45 nM.

On to `CC(C)(N)C(=O)N[C@H](COCc1ccccc1C#N)c1nnnn1CCOC(=O)NCCCCO`, for which, in assay [1], the EC50 was 1.26 nM. Also, the Activity with Rattus norvegicus is reported as 920%. The molecule `CC(C)(N)C(=O)N[C@H](COCc1ccccc1)c1nnnn1CCOC(=O)NCCCCO` registered an Activity in the assay with Rattus norvegicus of 750%.

With `CC(C)(N)C(=O)N[C@H](COCc1cccc(C(F)(F)F)c1)c1nnnn1CCOC(=O)NCCCCO`, the EC50 in assay [1] stood at 1.79 nM.
